Test results reported in ChEMBL document CHEMBL1122506, “Cardiac-slowing amidines containing the 3-thioindone group. Potential antianginal agents” (1983).

Legend:
[1] = species: Canis familiaris; assay: Relative activity (fraction of the most active compound 24) was determined; assay type: functional, Canis lupus familiaris
[2] = test system: Canis familiaris; assay: Dose required to achieve 50 % of maximal cardiac slowing in triazine tachycardia test in conscious dog; assay type: functional, Canis lupus familiaris
Outline: (§1)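 Triazine tachycardia in conscious dogs: carotid artery and jugular vein catheterized with heparinized saline; 18 h after surgery, triazine vasodilator U20388 12 mg/kg po; about 1 h later, dog in sling with arterial pressure and ECG monitored. Test agent infused iv at 0.8 (mg/kg)/min to 30 mg/kg total. D50 = dose giving 50% of maximal slowing in that animal; ΔHR50 = heart-rate change at D50; CS index = %ΔHR50/D50.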

[3] = test system: Canis familiaris; assay: Evaluated for the myocardial depression rating which is none for the given compound in anesthetized, ganglion-blocked dog
[4] = test system: Canis familiaris; assay: Change in heart rate at the above D50 dose in conscious dogs; assay type: functional, Canis lupus familiaris; outline: as §1
[5] = species: Canis familiaris; assay: Cardiac slowing index was measured for potency and efficacy; assay type: functional, Canis lupus familiaris; outline: as §1
[6] = species: Canis familiaris; assay: Percent decrease from initial heart rate (percent delta HR50/HR0 x 100) in dogs; assay type: functional, Canis lupus familiaris; outline: as §1
[7] = test system: Canis familiaris; assay: Evaluated for the heart rate at dose 1.0 mg/kg in 4 animals by aminophylline-induced sinus tachycardia test; assay type: functional, Canis lupus familiaris
[8] = test system: Canis familiaris; assay: Evaluated for the heart rate at dose 2.5 mg/kg in 4 animals by glucagon-induced tachycardia test; assay type: functional, Canis lupus familiaris
[9] = test system: Canis familiaris; assay: Evaluated for the heart rate at dose 5.0 mg/kg in 4 animals by glucagon-induced tachycardia test; assay type: functional, Canis lupus familiaris
[10] = test system: Canis familiaris; assay: Evaluated for the heart rate at dose 0.5 mg/kg in 4 animals by poldine tachycardia test; assay type: functional, Canis lupus familiaris
Outline: (§2)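 Poldine tachycardia: dogs prepared surgically as in the triazine method; poldine methyl sulfate 0.5 mg/kg iv, then 30 min later test agent in increasing doses (0.5/1.0/2.5 mg/kg) at 30-min intervals; read-out is the maximum percent decrease in heart rate at each dose.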

[11] = test system: Canis familiaris; assay: Evaluated for the heart rate at dose 1.0 mg/kg in 4 animals by poldine tachycardia test; assay type: functional, Canis lupus familiaris; outline: as §2
[12] = test system: Canis familiaris; assay: Evaluated for the heart rate at dose 5.0 mg/kg in 4 animals by aminophylline-induced sinus tachycardia test; assay type: functional, Canis lupus familiaris
[13] = test system: Canis familiaris; assay: Evaluated for the heart rate at dose 2.5 mg/kg in 4 animals by poldine tachycardia test; assay type: functional, Canis lupus familiaris; outline: as §2
[14] = test system: Canis familiaris; assay: Myocardial depression in anesthetized, ganglion-blocked dog; Moderate activity.
[15] = test system: Canis familiaris; assay: Evaluated for the heart rate at dose 1.0 mg/kg in 4 animals by glucagon-induced tachycardia test; assay type: functional, Canis lupus familiaris
[16] = test system: Canis familiaris; assay: Evaluated for the heart rate at dose 2.5 mg/kg in 4 animals by aminophylline-induced sinus tachycardia test; assay type: functional, Canis lupus familiaris
[17] = test system: Canis familiaris; assay: Myocardial depression in conscious dog; Moderate activity.; assay type: functional, Canis lupus familiaris, Myocardium
[18] = test system: Canis familiaris; assay: Myocardial depression rating in anesthetized, ganglion-blocked dog; Weak activity.
[19] = test system: Canis familiaris; assay: Evaluated for the heart rate at dose 1.0 mg/kg in 5 animals by glucagon-induced tachycardia test; assay type: functional, Canis lupus familiaris
[20] = test system: Canis familiaris; assay: Evaluated for the heart rate at dose 2.5 mg/kg in 5 animals by glucagon-induced tachycardia test; assay type: functional, Canis lupus familiaris
[21] = species: Canis familiaris; assay: Evaluated for the dose required to achieve 50 % of the maximal cardiac slowing in the triazine tachycardia test.; assay type: functional, Canis lupus familiaris; outline: as §1
[22] = species: Canis familiaris; assay: Percent decrease from the initial evaluated heart rate (percent delta HR50/HR0 x 100); assay type: functional, Canis lupus familiaris; outline: as §1
[23] = test system: Canis familiaris; assay: Evaluated for the myocardial depression rating which is barely observable for the given compound in anesthetized, ganglion-blocked dog
[24] = species: Canis familiaris; assay: Cardiac slowing index of the compound; assay type: functional, Canis lupus familiaris; outline: as §1
[25] = test system: Canis familiaris; assay: Evaluated for the heart rate at dose 2.5 mg/kg in 6 animals by aminophylline-induced sinus tachycardia test; assay type: functional, Canis lupus familiaris
[26] = test system: Canis familiaris; assay: Evaluated for the heart rate at dose 5.0 mg/kg in 6 animals by aminophylline-induced sinus tachycardia test; assay type: functional, Canis lupus familiaris
[27] = test system: Canis familiaris; assay: Evaluated for the heart rate at dose 1.0 mg/kg in 6 animals by aminophylline-induced sinus tachycardia test; assay type: functional, Canis lupus familiaris
[28] = test system: Canis familiaris; assay: Evaluated for the myocardial depression rating which is severe for the given compound in anesthetized, ganglion-blocked dog
[29] = test system: Canis familiaris; assay: Evaluated for the heart rate at dose 5.0 mg/kg in 3 animals by aminophylline-induced sinus tachycardia test; assay type: functional, Canis lupus familiaris
[30] = test system: Canis familiaris; assay: Evaluated for the heart rate at dose 1.0 mg/kg in 3 animals by aminophylline-induced sinus tachycardia test; assay type: functional, Canis lupus familiaris
[31] = test system: Canis familiaris; assay: Evaluated for the heart rate at dose 2.5 mg/kg in 3 animals by aminophylline-induced sinus tachycardia test; assay type: functional, Canis lupus familiaris

SMILES	Relative activity [1]	D50 [2] [mg/kg]	Delta HR50 [4] [beats min-1]	CS index [5]	Delta HR50 [6] [%]	Max decrease in heart rate [8] [%]	Max decrease in heart rate [9] [%]	Max decrease in heart rate [10] [%]	Max decrease in heart rate [11] [%]	Max decrease in heart rate [13] [%]	Max decrease in heart rate [15] [%]	other results
CCn1cc(CC/N=C2/CCCN2C)c2ccccc21	0.79	0.8	-48	25.2	20.2							MD [3]: 0
CN1CCC/C1=N\CCSc1c[nH]c2ccccc12	0.26	2.5	-40	8.2	20.4	20	28	9	22	33	6	Max decrease in heart rate [7]: 10%; Max decrease in heart rate [12]: 39%; MD [14]: 3; Max decrease in heart rate [16]: 22%
CN1CCC/C1=N\CCSc1cn(C/C=C/c2ccccc2)c2ccccc12	0.12	6.1	-58	3.8	23.5							MD [17]: 3
CCn1cc(SCC/N=C2\CCCN2C)c2ccccc21	0.85	0.8	-39	27.2	21.8			18	34	47		Max decrease in heart rate [7]: 27%; MD [18]: 2; Max decrease in heart rate [19]: 28%; Max decrease in heart rate [12]: 53%; Max decrease in heart rate [20]: 46%; Max decrease in heart rate [16]: 43%
CC(C)NCC(O)COc1cccc2ccccc12 (stereo not given) [PROPRANOLOL]	0.13		-66	4.2	28.5	9		21	32	38	3	Max decrease in heart rate [7]: 24%; D50 [21]: 6.7 mg/kg; Max decrease in heart rate [12]: 37%; MD [14]: 3; Max decrease in heart rate [16]: 32%
Cc1[nH]c2ccccc2c1SCC/N=C1\CCCN1C	0.14	4.5	-34	4.5		29	42	15	25	30	20	Max decrease in heart rate [7]: 12%; MD [18]: 2.5; Delta HR50 [22]: 20.2%; Max decrease in heart rate [12]: 34%; Max decrease in heart rate [16]: 23%
CCCn1cc(SCC/N=C2\CCCN2C)c2ccccc21	0.5	1.7	-60	16.1	27.4							MD [23]: 1
CN1CCC/C1=N\CCC1CNc2ccccc21 (stereo not given)	0.13	3.5	-27	3.5	12.2							MD [23]: 1
CCCCCCCCn1cc(SCC/N=C2\CCCN2C)c2ccccc21		7.3	-32		14.8							CS index [24]: 2; MD [14]: 2
CN1CCCC1=NCCCCc1c[nH]c2ccccc12	0.11	6.1	-50	3.1	19							MD [3]: 0
CN1CCC/C1=N\CCSc1cn(C)c2ccccc12	0.52	1.2	-30	16.8	20.2	34	53	24	33	47	13	Max decrease in heart rate [25]: 32%; MD [18]: 2; Max decrease in heart rate [26]: 39%; Max decrease in heart rate [27]: 22%
CCCc1[nH]c2ccccc2c1SCC/N=C1\CCCN1C	0.11	7.9	-62	3.7	29							MD [28]: 4
CN1CCN=C1NCCCCSc1c[nH]c2ccccc12	0.03	12.6	-27	0.8	10.5							MD [3]: 0
CCCc1[nH]c2ccccc2c1SCCNC1=NCCN1C	0.2	2.1	-27	6.3	13.2							MD [28]: 4
CC(C)COCC(CN(Cc1ccccc1)c1ccccc1)N1CCCC1 (stereo not given) [BEPRIDIL]	0.23	2	-30	7.4	14.8	30	45	10	18	25	16	Max decrease in heart rate [29]: 39%; Max decrease in heart rate [30]: 13%; MD [23]: 1; Max decrease in heart rate [31]: 23%
COc1ccc(CC/N=C2/CCCN2C)cc1OC [MIXIDINE]	0.18	3.3	-34	5.9	19.6	16	28	12	24	35		Max decrease in heart rate [25]: 25%; Max decrease in heart rate [26]: 33%; Max decrease in heart rate [27]: 6%; MD [23]: 1
